Experimental findings from ChEMBL document CHEMBL1156976, “Enhancement of antiproliferative activity by molecular simplification of catalpol” (2010) are described below.

The test system of assay [1] is HBL-100. Put plainly: Antiproliferative activity against human HBL100 cells after 48 hrs by sulforhodamine B assay. In kind it is functional. The conditions noted are these: HBL-100, 48 h. The essentials: (§1)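 SRB assay in RPMI 1640 with 5% heat-inactivated FCS and 2 mM L-glutamine at 37 °C. Seeding was 15,000 cells/well for WiDr, T-47D and HeLa, and 10,000 for A2780, SW1573 and HBL-100. Compound was added on day 1 from DMSO stock (400× top final; 0.25% v/v DMSO control), in triplicate dilutions over 1–100, for 48 h. Cells were fixed with cold 50% TCA for 60 min at 4 °C and read at OD 492 nm. Percentage growth was calculated from T0 and end OD by NCI formulas, as means ± SD of 3–5 experiments.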

For assay [2], the system named is SW1573. Put plainly: Cell cycle arrest in human SW1573 cells assessed as accumulation at S phase at 1 to 2 uM after 24 hrs using propidium iodide staining by flow cytometry. The assay is classed as functional, cell-based. The essentials: (§2)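 Cells were seeded at 2.5–5 × 10^5 per well. After 24 h they were dosed at 1, 2, 3 and 5 for 24 h, then trypsinized and fixed overnight in ice-cold 70% ethanol at −20 °C. Samples were RNase-treated for 30 min at 37 °C in the dark and stained with propidium iodide. DNA content was read by flow cytometry on 25,000 cells/sample, giving sub-G1, G0/G1, S and G2/M fractions.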

In assay [3] the test system is HBL-100. Put plainly: Cell cycle arrest in human HBL100 cells assessed as accumulation at S phase at 1 to 2 uM after 24 hrs using propidium iodide staining by flow cytometry. The assay is classed as functional, cell-based. The gist of the method:
as §2

For assay [4], the system named is SW1573. The experiment in a line: Antiproliferative activity against human SW1573 cells after 48 hrs by sulforhodamine B assay. The conditions noted are these: SW1573, 48 h. In kind it is functional. The essentials:
as §1

The test system of assay [5] is SW1573. The experiment in a line: Cell cycle arrest in human SW1573 cells assessed as accumulation at G0/G1 phase at 1 to 2 uM after 24 hrs using propidium iodide staining by flow cytometry. The assay is classed as functional, cell-based. The essentials: as §2
In assay [6] the test system is WiDr. The experiment in a line: Induction of apoptosis in human WiDr cells assessed as early apoptotic cells at 3 uM after 24 hrs using FITC-conjugated annexin V and propidium iodide staining by flow cytometry. In kind it is functional. The gist of the method:
(§3)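 Cells were seeded at 0.25–0.5 × 10^6. After 24 h they were exposed to drug for 24 h, then kept in drug-free medium for a further 24 h. About 10,000 events were read (488/525 and 488/675 nm). Early apoptosis was AnnexinV+/PI−; late apoptosis was AnnexinV+/PI+.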

Assay [7] deals with HBL-100. The experiment in a line: Cell cycle arrest in human HBL100 cells assessed as accumulation at G0/G1 phase at 1 to 2 uM after 24 hrs using propidium iodide staining by flow cytometry. The assay is classed as functional, cell-based. The essentials:
as §2

The subject of assay [8] is HeLa. The experiment in a line: Induction of apoptosis in human HeLa cells assessed as late apoptotic cells at 3 uM after 24 hrs using FITC-conjugated annexin V and propidium iodide staining by flow cytometry. In kind it is functional. The essentials:
as §3

The next assay deals with A2780. The experiment in a line: Antiproliferative activity against human A2780 cells after 48 hrs by sulforhodamine B assay. The assay is classed as functional. To be noted: A2780, 48 h. The gist of the method: as §1
Assay [9] concerns HeLa. Put plainly: Antiproliferative activity against human HeLa cells after 48 hrs by sulforhodamine B assay. In kind it is functional. The essentials: as §1
The subject of the next assay is T47D. The experiment in a line: Antiproliferative activity against human T47D cells after 48 hrs by sulforhodamine B assay. The assay is classed as functional. The gist of the method: as §1
For assay [10], the system named is HeLa. The experiment in a line: Decrease in cyclin D1 expression in human HeLa cells at 10 uM by Western blot analysis. In kind it is functional, cell-based. To be noted: TDE = time-dependent effect. The gist of the method: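 HeLa cells were treated for 12 and 24 h, then lysed on ice in Tris pH 8.0/NaCl/NP-40/SDS/EDTA buffer with protease and phosphatase inhibitors, and cleared at 10,000 g. Proteins were run by SDS–PAGE and transferred to PVDF. Blots were probed with anti-cyclin D1, followed by HRP secondary for 30 min. Bands were detected by luminol chemiluminescence with p-iodophenol enhancement.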

For assay [11], the system named is WiDr. The experiment in a line: Antiproliferative activity against human WiDr cells after 48 hrs by sulforhodamine B assay. The assay is classed as functional. The essentials:
as §1

The test system of assay [12] is SW1573. Put plainly: Cell cycle arrest in human SW1573 cells assessed as accumulation at sub G1 phase at 3 to 5 uM after 24 hrs using propidium iodide staining by flow cytometry. The assay is classed as functional, cell-based. The essentials: as §2
Assay [13] has as its system HeLa. Put plainly: Induction of apoptosis in human HeLa cells assessed as early apoptotic cells at 3 uM after 24 hrs using FITC-conjugated annexin V and propidium iodide staining by flow cytometry. In kind it is functional. The essentials: as §3
Assay [14] has as its system HBL-100. Put plainly: Cell cycle arrest in human HBL100 cells assessed as accumulation at sub G1 phase at 3 to 5 uM after 24 hrs using propidium iodide staining by flow cytometry. The assay is classed as functional, cell-based. The gist of the method:
as §2

Assay [15] deals with WiDr. Put plainly: Induction of apoptosis in human WiDr cells assessed as late apoptotic cells at 3 uM after 24 hrs using FITC-conjugated annexin V and propidium iodide staining by flow cytometry. The assay is classed as functional. The gist of the method: as §3

Each structure is given as a SMILES string. Activity calls are given as the source filed them. The calls are words filed in the database; no cut-off is given here. Some results are limits rather than exact numbers.

For the molecule `CC(=O)O[C@@H]1OC=C[C@@H]2[C@H]1[C@@H](C)C[C@H]2O[Si](c1ccccc1)(c1ccccc1)C(C)(C)C`, the 50% growth inhibitory concentration (GI50) was determined as 500 nM in the assay with HBL-100 [1]; 590 nM with SW1573 [4]; 1590 nM in the assay on A2780; 1860 nM with HeLa [9]; 1460 nM in the assay on T47D; 1260 nM in the assay with WiDr [11]. In addition, the outcome in the assay with SW1573 [2] and with HBL-100 [3] was inactive. In addition, the result in the assay on SW1573 [5], in the assay with HBL-100 [7], in the assay on SW1573 [12] and with HBL-100 [14] was Active. For the same molecule, the Activity with WiDr [6] was 33%; in the assay with HeLa [8], 25%; in the assay on HeLa [10] it was “tde”; with HeLa [13], 18%; in the assay on WiDr [15] it was 3.7%.

Turning to `CC(=O)O[C@H]1OC=C[C@H]2[C@@H]1[C@H](C)C[C@H]2O[Si](c1ccccc1)(c1ccccc1)C(C)(C)C`, the GI50 is 380 nM in the assay on HBL-100 [1]; 430 nM with SW1573 [4]; 1240 nM in the assay with A2780; 1680 nM in the assay on HeLa [9]; 1620 nM in the assay on T47D; 1130 nM in the assay on WiDr [11]. The Activity is listed as 23% in the assay on WiDr [6], 12% in the assay with HeLa [8], 18% in the assay with HeLa [13] and 2.4% with WiDr [15].

As to `OC[C@H]1O[C@@H](O[C@@H]2OC=C[C@H]3[C@H](O)[C@@H]4O[C@]4(CO)[C@@H]23)[C@H](O)[C@@H](O)[C@@H]1O` [CATALPOL], the GI50 in the assay on HBL-100 [1], with SW1573 [4], in the assay with A2780, in the assay with HeLa [9], in the assay with T47D and in the assay with WiDr [11] was more than 100000 nM in each case.
